Values after ≈ are worked out from the molar mass of the structure shown.
Tests used:
[1] = target: T1, Scytalone dehydratase (Magnaporthe oryzae (strain 70-15 / FGSC 8958) (Rice blast fungus)(Pyricularia oryzae), UniProt P56221); design: species or system Pyricularia grisea
T1 sequence (P56221 whole entry): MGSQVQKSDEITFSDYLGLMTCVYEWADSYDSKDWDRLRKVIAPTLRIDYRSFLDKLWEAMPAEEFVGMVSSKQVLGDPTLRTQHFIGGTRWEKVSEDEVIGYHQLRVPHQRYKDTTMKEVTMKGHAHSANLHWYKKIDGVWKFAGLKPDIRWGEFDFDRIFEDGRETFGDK

[2] = system: rice; test: Concentration that affords 90% control of blast disease on rice plants in greenhouse assay; format: functional
In short: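 Foliar greenhouse test on rice plants against blast disease; compounds applied over a range of concentrations, and the concentration giving 90% disease control was derived from the dose-response data.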

| Compound | Ki [1] | ED90 [2] |
| --- | --- | --- |
| CCC(C#N)C(=O)N[C@H](C)COc1cc(F)ccc1F (stereo partly drawn) | 5.5 nM | > 200 µg/mL |
| C[C@H](COc1cc(F)ccc1F)NC(=O)C(C#N)C(C)(C)C (stereo partly drawn) |  | 6 µg/mL (≈ 19.3 µM) |
| CCC(C#N)C(=O)N[C@H](C)[C@@H](Oc1cc(Br)ccc1C#N)c1ccccc1 (stereo partly drawn) | 0.034 nM | 50 µg/mL (≈ 117 µM) |
| C[C@H](COc1cc(F)ccc1F)NC(=O)C(C#N)C1CC1 (stereo partly drawn) | 1.1 nM | 50 µg/mL (≈ 170 µM) |
| C[C@H](COc1cc(F)ccc1F)NC(=O)[C@H](C#N)C(C)(C)C | 0.02 nM |  |
| C[C@@H](NC(=O)C(C#N)C1CC1)[C@@H](Oc1cc(F)ccc1F)c1ccccc1 (stereo partly drawn) | 0.014 nM | 2 µg/mL (≈ 5.4 µM) |
| CCC(C#N)C(=O)N[C@H](C)[C@@H](Oc1cc(F)ccc1C#N)c1ccccc1 (stereo partly drawn) | 0.021 nM | 50 µg/mL (≈ 137 µM) |
| CC(C)C(C#N)C(=O)N[C@H](C)COc1cc(F)ccc1F (stereo partly drawn) | 0.27 nM | 10 µg/mL (≈ 33.7 µM) |
| CC(C)C(C#N)C(=O)N[C@H](C)[C@@H](Oc1cc(F)ccc1F)c1ccccc1 (stereo partly drawn) | 0.076 nM | 100 µg/mL (≈ 269 µM) |
| C[C@@H](NC(=O)C(C#N)C(C)(C)C)[C@@H](Oc1ccccc1C#N)c1ccccc1 (stereo partly drawn) | 0.14 nM | 200 µg/mL (≈ 533 µM) |
| CC(C)C(C#N)C(=O)N[C@H](C)[C@@H](Oc1ccccc1C#N)c1ccccc1 (stereo partly drawn) | 0.038 nM | 25 µg/mL (≈ 69.2 µM) |
| CCC(C#N)C(=O)N[C@H](C)[C@@H](Oc1cc(Cl)ccc1C#N)c1ccccc1 (stereo partly drawn) | 0.031 nM | 10 µg/mL (≈ 26.2 µM) |
| CC(C)C(C#N)C(=O)N[C@H](C)[C@@H](Oc1cc(F)ccc1C#N)c1ccccc1 (stereo partly drawn) | 0.034 nM | 25 µg/mL (≈ 65.9 µM) |
| CCC(C#N)C(=O)N[C@H](C)[C@@H](Oc1ccccc1C#N)c1ccccc1 (stereo partly drawn) | 0.07 nM | 10 µg/mL (≈ 28.8 µM) |
| CCC(C#N)C(=O)N[C@H](C)[C@@H](Oc1cc(F)ccc1F)c1ccccc1 (stereo partly drawn) | 0.02 nM | 2 µg/mL (≈ 5.58 µM) |
